The subject of assay [1] is Human immunodeficiency virus 1. The experiment in a line: In vitro reduction of p24 by 90% in Efavirenz resistant HIV-1 (K103R, V179D, P225H) infected C8166 cells. In kind it is functional. The note with it: Human immunodeficiency virus 1, C8166. An outline of the steps:
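C8166 cells (1×10^4/well) with compound dilutions infected with K103R–V179D–P225H HIV-1 (IIIB passaged in C8166 under efavirenz up to 2 μM), 37 °C; p24 antigen measured by immunoenzymatic kit alongside WT IIIB. EC90 = concentration cutting p24 by 90%; mean of three experiments.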

The nature of assay [2]: In vitro concentration required to reduce the amount of p24 by 90% in WTIIIB infected C8166 cells. Format: functional. The note with it: Homo sapiens. In short, it runs like this:
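C8166 cells (1×10^4 per well) in RPMI 1640 with 10% FCS, exposed to serial compound dilutions (DMSO stock 200 mM, diluted in medium), then infected with HIV-1 IIIB from H9/IIIB supernatants, inoculum sized for complete cytopathicity at day 4; incubation at 37 °C; p24 measured by immunoenzymatic kit; EC90 = concentration cutting p24 by 90%; means of three experiments.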

The subject of a further assay is MT4. The experiment in a line: In vitro cytotoxicity against mock infected MT-4 cells. Format: functional. The note with it: Homo sapiens. In short, it runs like this:
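Mock-infected MT-4 cells (1×10^4 per well) in RPMI 1640 with 10% FCS, 37 °C, 5% CO2, exposed to serial compound dilutions (DMSO stock 200 mM, diluted in medium), run in parallel with antiviral wells; viability read by MTT; CC50 = concentration reducing viability by 50%; means of three separate experiments, triplicate samples.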

The subject of assay [3] is Human immunodeficiency virus 1. The experiment in a line: Inhibition of Efavirenz resistant HIV-1 (Y181C) induced cytopathicity in MT-4 cells. In kind it is functional, organism-based. Particulars: Human immunodeficiency virus 1, MT4. An outline of the steps:
(§1)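 MT-4 cells (1×10^4/well) with test compound dilutions (from 200 mM DMSO stock) infected with mutant HIV-1 at a CCID50 dose causing complete cytopathicity by day 4, 37 °C; viability by MTT. Y181C from clinical isolate passaged under nevirapine; K103N–Y181C from IIIB passaged under BI-RG 587. EC50 = 50% protection; mean of three experiments.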
In general terms: Cytopathic effects are the visible damage that an infection or toxin causes in cultured cells.

Assay [4] relates to Human immunodeficiency virus 1. Kind of assay: Inhibition of HIV-1 (IIIB) induced cytopathicity in MT-4 cells. In kind it is functional, organism-based. The note with it: Human immunodeficiency virus 1, MT4. In short, it runs like this:
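HIV-1 IIIB (from persistently infected H9/IIIB supernatant) added to MT-4 cells (1×10^4/well) with graded compound concentrations, dose set to give full cytopathicity by day 4, 37 °C. Cell viability read by MTT; EC50 = concentration giving 50% protection. Mean of three experiments.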

Assay [5] relates to Human immunodeficiency virus 1. Kind of assay: Inhibition of Efavirenz resistant HIV-1 (K103N-Y181C) induced cytopathicity in MT-4 cells. The note with it: Human immunodeficiency virus 1, MT4. In kind it is functional, organism-based. In short, it runs like this:
as §1

Assay [6] is described as follows: Selectivity index (Ratio of CC50/EC50). Format: functional. In short, it runs like this:
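Ratio of CC50 (MTT viability of mock-infected MT-4 cells) to EC50 (MTT protection of MT-4 cells from cytopathicity of HIV-1 IIIB, inoculum giving complete cytopathicity at day 4, 37 °C); both run in parallel on the same compound dilution series.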

Some results are limits rather than exact numbers.

For the compound `O=C1Nc2ccc(Cl)cc2[C@@](C#CC2CC2)(C(F)(F)F)O1` [EFAVIRENZ], the EC90 (as a rule, the point of the concentration-response curve where the effect stands at 90%) in assay [1] amounted to 1800 nM; in assay [2], 8 nM. Also, the CC50 (as a rule, the concentration at which the toxic effect on the cells reaches its halfway point) with MT4 was 35000 nM.
Regarding `Cc1ccnc2c1NC(=O)c1cccnc1N2C1CC1` [NEVIRAPINE], the EC90 in assay [1] is more than 30000 nM; in assay [2] it was 120 nM. Moreover, the EC50 (as a rule, the midpoint of the concentration-response curve) is more than 30000 nM in assay [3], 400 nM in assay [4] and more than 30000 nM in assay [5]. The CC50 in the assay with MT4 is more than 100000 nM. The Ratio in assay [6] was more than 270.
In the case of `NNC(=O)c1[nH]c2ccc(Cl)cc2c1S(=O)(=O)c1ccccc1`, the EC90 in assay [1] was 3000 nM; in assay [2], 20 nM. Moreover, the EC50 is 400 nM in assay [3] and not below 100000 nM in assay [5]. This compound came in with a CC50 with MT4 of more than 100000 nM. Further, in assay [6], the Ratio is more than 10000.
Consider `Cc1cc(C)cc(S(=O)(=O)c2c(C(=O)NC(C)C(=O)NN)[nH]c3ccc(Cl)cc23)c1` (stereo not drawn), for which the 90% effect concentration (EC90) in assay [1] turned out to be 700 nM; in assay [2], 70 nM. Also, the values for the EC50 in assay [3], in assay [4] and in assay [5] were 140 nM, 30 nM and 4700 nM, respectively. Further, the CC50 in the assay on MT4 was determined as 20000 nM. In addition, in assay [6], the Ratio came to 666.
For `Cc1cc(C)cc(S(=O)(=O)c2c(C(=O)NCC(=O)NN)[nH]c3ccc(Cl)cc23)c1`, the values for the EC90 in assay [1] and in assay [2] were 1000 nM and 30 nM, respectively. The EC50 in assay [3] turned out to be 50 nM; in assay [4], 10 nM; in assay [5] it was 2000 nM. For the same compound, the CC50 in the assay with MT4 was more than 100000 nM. Moreover, the Ratio in assay [6] was more than 10000.
For `NC(=O)c1[nH]c2ccc(Cl)cc2c1S(=O)(=O)c1ccccc1` [L-737126], the EC90 in assay [1] turned out to be 900 nM; in assay [2], 7 nM. Besides, the figures for the EC50 in assay [3] and in assay [5] were 20 nM and 8000 nM, respectively. In the assay on MT4, the CC50 was 45000 nM. For the same compound, in assay [6], the Ratio worked out at 45000.
Turning to `Cc1cc(C)cc(S(=O)(=O)c2c(C(=O)NCC(N)=O)[nH]c3ccc(Cl)cc23)c1`, the EC90 in assay [1] came out at 100 nM; in assay [2], 10 nM. In addition, the results for the concentration for a half-maximal effect (EC50) in assay [3], in assay [4] and in assay [5] were 30 nM, 6 nM and 800 nM, respectively. The same compound showed a CC50 with MT4 of 30000 nM. Further, the Ratio in assay [6] amounted to 5000.
In assay [1], `NC(=O)CNC(=O)c1[nH]c2ccc(Cl)cc2c1S(=O)(=O)c1ccccc1` yielded an EC90 of 2700 nM. In addition, the EC50 is 180 nM in assay [3], 13 nM in assay [4] and more than 20000 nM in assay [5]. For the same compound, it took 65000 nM to reach half-maximal cytotoxicity in the assay with MT4 (CC50). Besides, the Ratio in assay [6] was 5000.
`Cc1cc(C)cc(S(=O)(=O)c2c(C(N)=O)[nH]c3ccc(Cl)cc23)c1`: the EC90 in assay [1] is 80 nM; in assay [2] it was 6 nM. For the same compound, the EC50 in assay [3] was determined as 30 nM; in assay [5] it was 600 nM. This compound came in with a CC50 with MT4 of 15000 nM. In assay [6], the Ratio stood at 3750.
Consider `Cc1cc(C)cc(S(=O)(=O)c2c(C(=O)NC(C)C(N)=O)[nH]c3ccc(Cl)cc23)c1` (stereo not drawn), for which the results for the EC90 in assay [1] and in assay [2] were 40 nM and 4 nM, respectively. Besides, the EC50 in assay [3] turned out to be 10 nM; in assay [4], 3 nM; in assay [5], 700 nM. Moreover, in the assay with MT4, it took 4000 nM to reach half-maximal cytotoxicity (CC50). The Ratio in assay [6] turned out to be 1330.
Consider `CC(NC(=O)c1[nH]c2ccc(Cl)cc2c1S(=O)(=O)c1ccccc1)C(N)=O` (stereo not drawn), for which the EC90 in assay [1] came to 3000 nM. Further, the EC50 in assay [3] was 360 nM; in assay [4], 10 nM; in assay [5], 16000 nM. The same compound came in with a CC50 in the assay on MT4 of 64000 nM. Moreover, the Ratio in assay [6] was 6400.

(Values after ChEMBL document CHEMBL1148441, “Simple, short peptide derivatives of a sulfonylindolecarboxamide (L-737,126) active in vitro against HIV-1 wild type and variants carrying non-nucleoside reverse transcriptase inhibitor resistance mutations” (J Med Chem, 2004).)
